Data on two substances can be found in ChEMBL document CHEMBL5316289, “Structure-Based Rational Design of Small α-Helical Peptides with Broad-Spectrum Activity against Multidrug-Resistant Pathogens” (J Med Chem, 2023).

For test [1], the system named is Cell membrane. In words: Disruption of cell membrane in Escherichia coli ATCC BAA-2452 assessed as increase in PI fluorescence intensity measured after 1 hrs by PI staining based flow cytometric analysis. The essentials: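 Mid-log E. coli ATCC BAA-2452 grown in Mueller Hinton broth, washed thrice and resuspended at 10^7 CFU/mL in 10 mM Tris pH 7.4. […] Controls: PBS (negative) and 10% Triton X-100 (positive). Triplicate; two-tailed unpaired t-test.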
(Flow cytometry measures light scatter and fluorescence of single cells or particles in a stream.)

Test [2] has as its system Cell membrane. In words: Disruption of cell membrane in methicillin resistant Staphylococcus aureus ATCC BAA 1556 assessed as cell membrane perturbation at 4 times of MIC measured after 1 hrs by DAPI and PI double staining based fluorescence microscopic analysis. The essentials:
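Mid-log cells washed in PBS (10 mM, pH 7.3), 10^7 CFU/mL, treated at MIC and 4× MIC for 1 h. Pelleted and washed, then stained with PI for 15 min at 37 °C in the dark, then DAPI for 15 min at 37 °C in the dark. Untreated controls. Imaged by fluorescence microscopy, 60× oil objective.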

The subject of test [3] is Staphylococcus aureus. In words: Bactericidal activity against methicillin resistant Staphylococcus aureus ATCC BAA 1556 assessed as inhibition of bacterial growth at MIC to 4 times of MIC by Time kill assay. Type of test: functional, organism-based. As to conditions: time 4.0 hrs, TDE = time-dependent effect. The essentials:
(§1)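 Aliquots taken every 30 min for 4 h and plated on agar for viable colony counts. Two independent experiments in triplicate.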

The subject of test [4] is Escherichia coli. Kind of test: Antibacterial activity against Escherichia coli ATCC 25922 assessed as fold increase in MIC incubated for 24 hrs in presence of NH4+ ions by CLSI based broth microdilution method. In kind it is functional. In a few lines:
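E. coli MICs by CLSI broth microdilution in cation-adjusted Mueller Hinton broth. […] Inoculum was 10^6 CFU/mL with 2-fold serial peptide dilutions, incubated 24 h at 37 °C. MIC is the lowest concentration inhibiting growth. Three independent assays, each in triplicate.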
In general terms: In broth dilution the organism is exposed to a series of concentrations in liquid medium.

The test system of test [5] is HepaRG. Kind of test: Antiproliferative activity human HepaRG cells assessed as reduction in cell viability at 50 ug/ml incubated for 24 hrs by MTS assay. Type of test: functional. As to conditions: dose 50 µg/ml. In a few lines: (§2)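 Cells seeded at 10,000 per well 24 h before treatment. Media: MRC-5 and HEK293 in DMEM with 10% FBS; HepaRG in William's E with GlutaMAX; HEKa in Dermal Cell Basal medium plus keratinocyte growth kit. Peptide at 10–250 μg/mL in triplicate for 24 h, 37 °C, 5% CO2. MTS added for 2 h, then A490 read. Survival is blank-corrected OD as % of untreated control.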
A general note: Tetrazolium dyes change colour on reduction, which living cells bring about.

For the next test, the system named is MRC5. Kind of test: Antiproliferative activity human MRC5 cells assessed as reduction in cell viability at 50 ug/ml incubated for 24 hrs by MTS assay. In kind it is functional. Particulars: dose 50 µg/ml. In a few lines: as §2
The nature of test [6]: Antiproliferative activity human HEKa cells assessed as reduction in cell viability at 250 ug/ml incubated for 24 hrs by MTS assay. Type of test: functional. Particulars: dose 250 µg/ml. The essentials:
as §2

Test [7] concerns Cell membrane. In words: Induction of membrane disruption in bacterial inner membrane mimic DOPC/DOPG (7:3) large unilamellar vesicles assessed as induction of dye leakage at 50 ug/ml measured after 100 mins by calcein dye based analysis. Type of test: subcellular. Particulars: dose 50.0 µg/ml. The essentials:
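LUVs loaded with calcein: DOPC/DOPG 7:3 w/w (bacterial mimic) or DOPC/cholesterol 10:1 w/w (mammalian mimic). Mixed 1:1 by volume with peptide at 5, 10, 20, 30 or 50 μg/mL. Fluorescence (ex 490/em 520 nm) read every 10 min for 100 min. Leakage expressed relative to 10% Triton X-100 lysis (100%), after subtracting liposome background. Triplicate.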

Test [8] relates to Staphylococcus aureus. Kind of test: Antibacterial activity against methicillin resistant Staphylococcus aureus ATCC BAA 1556 assessed as fold increase in MIC incubated for 24 hrs in presence of NH4+ ions by CLSI based broth microdilution method. Type of test: functional. In a few lines:
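CLSI broth microdilution. Overnight cultures diluted in cation-adjusted Mueller Hinton broth to 10^6 CFU/mL, mixed 1:1 with 2-fold serial peptide dilutions, 24 h at 37 °C. […] MIC is the lowest concentration inhibiting growth. Three independent assays in triplicate.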

Test [9] relates to HepaRG. Kind of test: Antiproliferative activity human HepaRG cells assessed as reduction in cell viability at 250 ug/ml incubated for 24 hrs by MTS assay. In kind it is functional. Particulars: dose 250 µg/ml. In a few lines: as §2
Test [10] relates to Escherichia coli. Kind of test: Bactericidal activity against […] Escherichia coli ATCC BAA 2452 assessed as inhibition of bacterial growth at MIC to 4 times of MIC by Time kill assay. In kind it is functional, organism-based. As to conditions: time 4.0 hrs, TDE = time-dependent effect. In a few lines:
as §1

Test [11] deals with Escherichia coli. In words: Induction of membrane morphological changes in Escherichia coli ATCC BAA-2452 assessed as cell surface blebs formation at 4 times of MIC measured after 1 hrs by FE-SEM analysis. In kind it is functional, organism-based. The essentials: (§3)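 E. coli ATCC BAA-2452 grown to exponential phase in MHB at 37 °C with shaking, then diluted to 2 × 10^6 CFU/mL. […] Cells were PBS-washed and fixed 3 h in 4% glutaraldehyde in 0.2 M cacodylate. Then ethanol-dehydrated, HMDS-dried, Au/Pd-coated and imaged by FE-SEM. Untreated control.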

The subject of test [12] is Staphylococcus aureus. Kind of test: Induction of membrane morphological changes in methicillin resistant Staphylococcus aureus ATCC BAA 1556 assessed as cell surface wrinkling at 4 times of MIC measured after 1 hrs by FE-SEM analysis. Type of test: functional, organism-based. The essentials:
(§4)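 Methods give 30 min; legend gives 1 h. Washed, fixed in 4% glutaraldehyde in 0.2 M Na-cacodylate for 3 h, dehydrated through graded ethanol, dried with HMDS, Au/Pd-coated (~20 nm) and imaged by SEM. Untreated cells as control.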

The test system of test [13] is Staphylococcus aureus. Kind of test: Induction of membrane morphological changes in methicillin resistant Staphylococcus aureus ATCC BAA 1556 assessed as cellular debris formation at 4 times of MIC measured after 1 hrs by FE-SEM analysis. Type of test: functional, organism-based. The essentials:
as §4

Test [14] relates to Escherichia coli. Kind of test: Bactericidal activity against […] Escherichia coli ATCC BAA 2452 assessed as inhibition of bacterial growth at 4 times of MIC incubated for 4 hrs by Time kill assay. In kind it is functional. The essentials:
as §1

The test system of test [15] is Staphylococcus aureus. In words: Induction of membrane morphological changes in methicillin resistant Staphylococcus aureus ATCC BAA 1556 assessed as cell surface roughening at 4 times of MIC measured after 1 hrs by FE-SEM analysis. Type of test: functional, organism-based. In a few lines:
as §4

For test [16], the system named is Escherichia coli. Kind of test: Induction of membrane morphological changes in Escherichia coli ATCC BAA-2452 assessed as cellular debris formation at 4 times of MIC measured after 1 hrs by FE-SEM analysis. In kind it is functional, organism-based. In a few lines: as §3

Activity calls are given as the source filed them. The rule behind the calls is not given here.

In the case of H-RWLRRWLRWWRR-NH2, the Activity entry is “Dose-Dependent Effect” in the test on Cell membrane [1]; under 60% with HepaRG [5]; under 60% in the test on MRC5; under 30% in [6]; 80% in the test on Cell membrane [7]; under 30% in the test on HepaRG [9]. In addition, the result with Cell membrane [2] was Active. The inhibition result in the test on Staphylococcus aureus [3] and in the test with Escherichia coli [10] was “Tde” throughout. Moreover, the “fold change (FC)” value with Escherichia coli [4] and with Staphylococcus aureus [8] was 2 throughout.
With H-KWLKKWLKWWKK-NH2, the Activity result with Cell membrane [1] is “Dose-Dependent Effect”; in the test with HepaRG [5] it was over 75%; in the test on MRC5 it was over 75%; in the test with Cell membrane [7], 80%; with HepaRG [9], over 60%. Besides, the outcome with Escherichia coli [11], in the test with Staphylococcus aureus [12], with Cell membrane [2], in the test on Staphylococcus aureus [13], in the test with Staphylococcus aureus [15] and in the test on Escherichia coli [16] was Active. Also, the inhibition result in the test with Staphylococcus aureus [3] and with Escherichia coli [10] was “Tde” each time. In addition, the “inhibition (INH)” value with Escherichia coli [14] was found to be 70%. For the same substance, the “fold change (FC)” value in the test on Escherichia coli [4] and with Staphylococcus aureus [8] was 2 in each case.
